# Measured values as given in the M2OR odorant receptor database.
# How the values were obtained:
# Conditions in all cases: stereoisomer not certain
# UniProt L7MU75 = target: T1, UniProt L7MU75
# T1 sequence (whole entry): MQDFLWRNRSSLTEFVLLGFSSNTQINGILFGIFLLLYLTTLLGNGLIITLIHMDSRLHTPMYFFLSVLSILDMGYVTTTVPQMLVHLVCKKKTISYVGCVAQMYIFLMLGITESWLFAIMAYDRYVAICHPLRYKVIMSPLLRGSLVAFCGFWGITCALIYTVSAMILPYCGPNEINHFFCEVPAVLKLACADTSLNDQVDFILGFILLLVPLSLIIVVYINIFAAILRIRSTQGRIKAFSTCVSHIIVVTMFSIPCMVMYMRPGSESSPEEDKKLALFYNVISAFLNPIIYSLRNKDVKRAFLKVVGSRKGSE
# Outline: (§1)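 Transient luciferase assays in mammalian cell lines were common, though methods varied by source. The values come from published papers and their supplementary material, with extra details from the original authors when needed. Responsive refers to a measured signal the original authors judged statistically different from baseline, and non-responsive (inactive) to the remainder.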
# UniProt L7N0P5 = target: T2, UniProt L7N0P5
# T2 sequence (whole entry): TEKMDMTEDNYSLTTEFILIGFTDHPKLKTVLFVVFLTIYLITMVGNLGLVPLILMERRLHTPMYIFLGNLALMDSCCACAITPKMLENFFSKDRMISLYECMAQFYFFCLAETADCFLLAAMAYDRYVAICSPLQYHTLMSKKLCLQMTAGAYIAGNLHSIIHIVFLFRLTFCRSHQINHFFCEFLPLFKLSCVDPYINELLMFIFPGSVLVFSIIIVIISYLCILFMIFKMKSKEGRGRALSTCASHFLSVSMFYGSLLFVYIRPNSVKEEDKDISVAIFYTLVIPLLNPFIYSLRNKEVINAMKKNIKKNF
# Outline: as §1
# UniProt L7N210 = target: T3, UniProt L7N210
# T3 sequence (whole entry): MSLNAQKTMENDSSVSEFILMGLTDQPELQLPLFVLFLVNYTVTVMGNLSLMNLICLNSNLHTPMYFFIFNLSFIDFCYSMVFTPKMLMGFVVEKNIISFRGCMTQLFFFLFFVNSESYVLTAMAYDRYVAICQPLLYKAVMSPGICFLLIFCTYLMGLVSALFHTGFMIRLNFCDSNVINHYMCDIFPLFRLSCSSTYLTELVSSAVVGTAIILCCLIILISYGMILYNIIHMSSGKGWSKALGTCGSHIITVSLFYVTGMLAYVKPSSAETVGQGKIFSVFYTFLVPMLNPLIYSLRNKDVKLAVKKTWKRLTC
# Outline: as §1
# UniProt Q3KPB0 = target: T4, UniProt Q3KPB0
# T4 sequence (whole entry): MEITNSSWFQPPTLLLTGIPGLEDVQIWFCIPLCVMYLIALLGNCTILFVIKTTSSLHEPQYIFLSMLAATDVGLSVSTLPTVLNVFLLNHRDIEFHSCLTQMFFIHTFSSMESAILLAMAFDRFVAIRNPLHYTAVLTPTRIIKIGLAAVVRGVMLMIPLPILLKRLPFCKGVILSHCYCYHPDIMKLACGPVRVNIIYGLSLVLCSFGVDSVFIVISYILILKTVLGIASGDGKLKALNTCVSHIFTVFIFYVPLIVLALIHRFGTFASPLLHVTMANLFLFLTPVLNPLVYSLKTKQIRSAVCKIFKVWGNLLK
# Outline: as §1
# UniProt Q3U0P3 = target: T5, UniProt Q3U0P3
# T5 sequence (whole entry): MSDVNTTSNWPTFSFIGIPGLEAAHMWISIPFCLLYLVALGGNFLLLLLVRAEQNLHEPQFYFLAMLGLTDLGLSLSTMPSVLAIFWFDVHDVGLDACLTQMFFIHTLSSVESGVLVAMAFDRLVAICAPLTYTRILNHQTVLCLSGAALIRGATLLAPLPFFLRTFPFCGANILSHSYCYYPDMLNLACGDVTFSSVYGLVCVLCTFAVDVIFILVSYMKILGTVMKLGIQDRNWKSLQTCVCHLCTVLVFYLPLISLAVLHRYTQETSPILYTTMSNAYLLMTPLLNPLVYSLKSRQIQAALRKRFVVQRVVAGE
# Outline: as §1
# UniProt Q7TQU8 = target: T6, UniProt Q7TQU8
# T6 sequence (whole entry): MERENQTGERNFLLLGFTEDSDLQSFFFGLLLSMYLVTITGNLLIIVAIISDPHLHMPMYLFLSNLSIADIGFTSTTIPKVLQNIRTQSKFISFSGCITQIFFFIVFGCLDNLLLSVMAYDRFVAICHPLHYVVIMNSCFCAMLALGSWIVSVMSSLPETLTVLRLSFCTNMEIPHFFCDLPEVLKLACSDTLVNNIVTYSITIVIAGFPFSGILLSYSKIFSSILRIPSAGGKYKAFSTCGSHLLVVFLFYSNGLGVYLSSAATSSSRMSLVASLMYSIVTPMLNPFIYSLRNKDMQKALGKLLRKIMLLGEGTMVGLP
# Outline: as §1
# UniProt L7N1Y8 = target: UniProt L7N1Y8
# Chain of UniProt L7N1Y8 (L7N1Y8 as listed by the source): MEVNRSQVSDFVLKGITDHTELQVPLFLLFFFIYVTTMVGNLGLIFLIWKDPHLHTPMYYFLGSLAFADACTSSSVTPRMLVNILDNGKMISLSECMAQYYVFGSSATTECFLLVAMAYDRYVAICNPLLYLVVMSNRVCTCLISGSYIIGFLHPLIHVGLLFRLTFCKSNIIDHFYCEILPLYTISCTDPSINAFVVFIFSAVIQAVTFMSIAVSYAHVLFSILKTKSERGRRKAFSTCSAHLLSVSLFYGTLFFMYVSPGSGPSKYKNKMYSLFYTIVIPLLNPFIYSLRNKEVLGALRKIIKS
# Outline: as §1
# UniProt Q7TQV4 = target: T7, UniProt Q7TQV4
# T7 sequence (whole entry): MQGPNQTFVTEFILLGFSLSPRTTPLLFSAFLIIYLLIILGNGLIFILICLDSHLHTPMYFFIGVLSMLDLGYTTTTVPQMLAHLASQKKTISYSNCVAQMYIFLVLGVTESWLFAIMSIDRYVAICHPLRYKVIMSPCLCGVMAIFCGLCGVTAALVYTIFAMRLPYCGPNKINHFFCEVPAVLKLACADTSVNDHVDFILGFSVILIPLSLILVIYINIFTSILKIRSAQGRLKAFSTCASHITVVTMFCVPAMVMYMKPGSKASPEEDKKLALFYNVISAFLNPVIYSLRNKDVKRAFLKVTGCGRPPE
# Outline: as §1
# 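Also: active if original authors judged signal statistically different from baseline.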
structure (smiles),measurement,setting,value
CC(C)=CC1CC(C)CCO1 (stereo not given),odorant receptor agonist call,UniProt L7MU75,inactive
CCCCCC(C)(C)O,odorant receptor agonist call,UniProt L7MU75,inactive
CCOc1ccccc1,odorant receptor agonist call,UniProt L7MU75,inactive
COc1cnccn1,odorant receptor agonist call,UniProt L7MU75,inactive
same,odorant receptor agonist call,UniProt L7N0P5,active
same,odorant receptor agonist call,UniProt L7N210,inactive
same,odorant receptor agonist call,UniProt Q3KPB0,inactive
same,odorant receptor agonist call,UniProt Q3U0P3,inactive
same,odorant receptor agonist call,UniProt Q7TQU8,inactive
OCCc1ccccc1,odorant receptor agonist call,UniProt L7MU75,inactive
same,odorant receptor agonist call,UniProt L7N210,inactive
same,odorant receptor agonist call,UniProt Q3KPB0,inactive
same,odorant receptor agonist call,UniProt Q3U0P3,inactive
same,odorant receptor agonist call,UniProt Q7TQU8,inactive
O=c1ccc2ccccc2o1,odorant receptor agonist call,UniProt L7MU75,active
same,odorant receptor agonist call,UniProt L7N1Y8,active
same,odorant receptor agonist call,UniProt L7N210,active
same,odorant receptor agonist call,UniProt Q7TQV4,active
CC(C)C12CCC(C)(CC1)O2,odorant receptor agonist call,UniProt L7MU75,inactive
CCCOC(=O)CCC,odorant receptor agonist call,UniProt L7MU75,inactive
CCCC(=O)OCC,odorant receptor agonist call,UniProt L7MU75,inactive
O=C(Cl)CCCCCCCC(=O)Cl,odorant receptor agonist call,UniProt L7MU75,inactive
CC(=O)C1(C)CC2=C(CCCC2(C)C)CC1C (stereo not given),odorant receptor agonist call,UniProt L7MU75,inactive
same,odorant receptor agonist call,UniProt L7N210,inactive
same,odorant receptor agonist call,UniProt Q3KPB0,inactive
same,odorant receptor agonist call,UniProt Q3U0P3,inactive
same,odorant receptor agonist call,UniProt Q7TQU8,inactive
CCc1ccc(O)cc1,odorant receptor agonist call,UniProt L7MU75,inactive
same,odorant receptor agonist call,UniProt L7N210,active
same,odorant receptor agonist call,UniProt Q3KPB0,inactive
same,odorant receptor agonist call,UniProt Q3U0P3,inactive
same,odorant receptor agonist call,UniProt Q7TQU8,inactive
CCCCOC,odorant receptor agonist call,UniProt L7MU75,inactive
CCC(=O)OC,odorant receptor agonist call,UniProt L7MU75,inactive
CCC(C)c1nccnc1OC (stereo not given),odorant receptor agonist call,UniProt L7MU75,inactive
same,odorant receptor agonist call,UniProt L7N0P5,active
same,odorant receptor agonist call,UniProt L7N210,inactive
same,odorant receptor agonist call,UniProt Q3KPB0,inactive
same,odorant receptor agonist call,UniProt Q3U0P3,inactive
same,odorant receptor agonist call,UniProt Q7TQU8,inactive
Cc1nccnc1C,odorant receptor agonist call,UniProt L7MU75,inactive
same,odorant receptor agonist call,UniProt L7N0P5,active
CC1=CCC2CC1C2(C)C (stereo not given),odorant receptor agonist call,UniProt L7MU75,inactive
CCC(=O)OC(C)(C)C,odorant receptor agonist call,UniProt L7MU75,inactive
COc1nccnc1C(C)C,odorant receptor agonist call,UniProt L7MU75,inactive
same,odorant receptor agonist call,UniProt L7N0P5,active
same,odorant receptor agonist call,UniProt L7N210,inactive
same,odorant receptor agonist call,UniProt Q3KPB0,inactive
same,odorant receptor agonist call,UniProt Q3U0P3,inactive
same,odorant receptor agonist call,UniProt Q7TQU8,inactive
O=C([O-])CCCCCCCC(=O)[O-].[H+].[H+],odorant receptor agonist call,UniProt L7MU75,inactive
same,odorant receptor agonist call,UniProt L7N210,inactive
same,odorant receptor agonist call,UniProt Q3KPB0,inactive
same,odorant receptor agonist call,UniProt Q3U0P3,inactive
same,odorant receptor agonist call,UniProt Q7TQU8,inactive
OCC=Cc1ccccc1,odorant receptor agonist call,UniProt L7MU75,inactive
same,odorant receptor agonist call,UniProt L7N210,active
same,odorant receptor agonist call,UniProt Q3KPB0,inactive
same,odorant receptor agonist call,UniProt Q3U0P3,inactive
same,odorant receptor agonist call,UniProt Q7TQU8,inactive
CCCCOC(=O)CCC,odorant receptor agonist call,UniProt L7MU75,inactive
OCc1ccccc1,odorant receptor agonist call,UniProt L7MU75,inactive
CC(C)=CCCC(C)CC=O (stereo not given),odorant receptor agonist call,UniProt L7MU75,inactive
CCCCCC(C)O (stereo not given),odorant receptor agonist call,UniProt L7MU75,inactive
same,odorant receptor agonist call,UniProt L7N210,inactive
same,odorant receptor agonist call,UniProt Q3KPB0,inactive
same,odorant receptor agonist call,UniProt Q3U0P3,inactive
same,odorant receptor agonist call,UniProt Q7TQU8,inactive
CCCCCCC(=O)OCCCC,odorant receptor agonist call,UniProt L7MU75,inactive
same,odorant receptor agonist call,UniProt L7N210,inactive
same,odorant receptor agonist call,UniProt Q3KPB0,inactive
same,odorant receptor agonist call,UniProt Q3U0P3,inactive
same,odorant receptor agonist call,UniProt Q7TQU8,inactive
CCC=O,odorant receptor agonist call,UniProt L7MU75,inactive
CCCC(=O)OC,odorant receptor agonist call,UniProt L7MU75,inactive
CC(O)c1ccccc1 (stereo not given),odorant receptor agonist call,UniProt L7MU75,inactive
CCc1ncc(C)nc1CC,odorant receptor agonist call,UniProt L7MU75,inactive
same,odorant receptor agonist call,UniProt L7N0P5,active
same,odorant receptor agonist call,UniProt L7N210,inactive
same,odorant receptor agonist call,UniProt Q3KPB0,inactive
same,odorant receptor agonist call,UniProt Q3U0P3,inactive
same,odorant receptor agonist call,UniProt Q7TQU8,inactive
C=CCCCCCC,odorant receptor agonist call,UniProt L7MU75,inactive
CCc1nccnc1CC,odorant receptor agonist call,UniProt L7MU75,inactive
same,odorant receptor agonist call,UniProt L7N0P5,active
same,odorant receptor agonist call,UniProt L7N210,inactive
same,odorant receptor agonist call,UniProt Q3KPB0,inactive
same,odorant receptor agonist call,UniProt Q3U0P3,inactive
same,odorant receptor agonist call,UniProt Q7TQU8,inactive
CC(C)CN,odorant receptor agonist call,UniProt L7MU75,inactive
CNc1ccccc1C(=O)OC,odorant receptor agonist call,UniProt L7MU75,inactive
same,odorant receptor agonist call,UniProt L7N210,active
same,odorant receptor agonist call,UniProt Q3KPB0,inactive
same,odorant receptor agonist call,UniProt Q3U0P3,inactive
same,odorant receptor agonist call,UniProt Q7TQU8,inactive
CC1(C)CC(=O)CC(=O)C1,odorant receptor agonist call,UniProt L7MU75,inactive
same,odorant receptor agonist call,UniProt L7N210,inactive
same,odorant receptor agonist call,UniProt Q3KPB0,inactive
same,odorant receptor agonist call,UniProt Q3U0P3,inactive
same,odorant receptor agonist call,UniProt Q7TQU8,inactive
